NPY-Y2 antag: blocks the human neuropeptide Y Y2 receptor; P49146; NPY-Y2 expressing cells, antagonist mode; inhibition, % at 2.7 µM; 0.99% of 140,000 active; in the data active means inhibition above about 17%;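 further: 0% = vehicle with agonist challenge and 100% = reference antagonist with challenge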
NPY-Y1 PAM-ag: potentiates or activates human NPY-Y1 receptor | P25929 | NPY-Y1 expressing cells, potentiator/agonist activation | activation, % at 3.6 µM | 0.37% of 220,000 active | AID 1304; in the data active means activation above about 33%, passing the limit was not always enough;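 further: cells stimulated with NPY at EC10 then isoproterenol at EC100; 0% = low agonist plus stimulus and 100% = saturating agonist plus stimulus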
Target sequence (P25929 whole entry, looked up): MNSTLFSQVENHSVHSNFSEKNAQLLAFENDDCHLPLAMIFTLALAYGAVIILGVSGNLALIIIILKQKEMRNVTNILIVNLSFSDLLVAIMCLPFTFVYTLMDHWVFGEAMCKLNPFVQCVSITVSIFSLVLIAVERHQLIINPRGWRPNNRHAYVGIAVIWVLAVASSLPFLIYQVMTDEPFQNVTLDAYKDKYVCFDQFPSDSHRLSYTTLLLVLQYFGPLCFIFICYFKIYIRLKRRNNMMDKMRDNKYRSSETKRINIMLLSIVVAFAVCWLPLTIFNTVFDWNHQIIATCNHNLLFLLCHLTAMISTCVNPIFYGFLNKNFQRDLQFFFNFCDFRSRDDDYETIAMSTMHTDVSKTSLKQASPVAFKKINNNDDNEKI
NPY Y1 blocker: antagonists of human neuropeptide Y receptor Y1; P25929; HEK293-CNG Y1 cells, membrane potential fluorescence; NPY at EC95, then isoproterenol; inhibition, % at 3.6 µM; 1% of 200,000 active;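 active means inhibition above the campaign mean inhibition of all tested compounds plus 3 SD, cut at about 20% in these data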;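 further: 0% = DMSO wells given NPY plus isoproterenol and 100% = isoproterenol alone without NPY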
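System: HEK293 cells with Y1 receptor plus CNG channel / Probe or stimulus: NPY 25 nM then isoproterenol 1 µM plus Ro 20-1724 25 µM / Compound: one concentration, 3.6 µM, in 0.4% DMSO / Schedule: compound incubation 1 h at room temperature, readout 45 min post-stimulation / Measured by: membrane potential fluorescence / Read-out: % inhibition of NPY effect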
NPY-Y2 PAM-ag: potentiates or activates human NPY-Y2 receptor; P49146; cells expressing NPY-Y2, potentiator/agonist read-out; activation, % at 3.6 µM; 0.45% of 220,000 active; AID 1359; in the data active means activation above about 27%;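 further: cells stimulated with NPY near EC25 plus isoproterenol at EC100; 0% = vehicle plus submaximal agonist and 100% = vehicle plus saturating agonist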
Starred values were filed as active, the others as inactive. Rows were chosen to be rich in hits. Some 1.8% of all compounds tested hit in one or more screens of this group.

What do the screens show for `O=C(CN1c2ccccc2Sc2ccccc21)NNC(=S)Nc1ccc(Cl)cc1`?
NPY-Y1 PAM-ag: 36; NPY-Y2 PAM-ag: 32

How did CC(C)C(=O)Nc1ccc(C(=O)NNC(=S)NC(=O)c2ccco2)cc1 do in these assays?
NPY-Y1 PAM-ag: -7; NPY-Y2 PAM-ag: -16

What do the screens show for `COc1cccc(N2CCN(C(=S)NCc3ccco3)CC2)c1`?
NPY-Y2 antag: 0; NPY-Y1 PAM-ag: 15; NPY Y1 blocker: -2; NPY-Y2 PAM-ag: -18

What do the screens show for `CCOc1ccccc1CN(Cc1ccco1)S(=O)(=O)c1ccc(-n2cnnn2)c(OC)c1`?
NPY-Y2 antag: 18*; NPY-Y1 PAM-ag: -11; NPY Y1 blocker: 38*; NPY-Y2 PAM-ag: -21

Results for Cc1ccc(/C=C/C(=O)NCCCc2ccccc2)cc1 ?
NPY-Y2 antag: 34*; NPY-Y1 PAM-ag: -51; NPY Y1 blocker: 37*; NPY-Y2 PAM-ag: -34

How did COc1ccccc1N=C(C)C1=C(O)CC(c2ccccc2)CC1=O (stereo not given) do in these assays?
NPY-Y1 PAM-ag: -28; NPY Y1 blocker: 21*; NPY-Y2 PAM-ag: -14

What do the screens show for `Clc1ccc(CN2C3=NCCCN3c3ccccc32)cc1Cl`?
NPY-Y1 PAM-ag: -22; NPY Y1 blocker: 21*; NPY-Y2 PAM-ag: -18

What do the screens show for `O=S(=O)(Nc1ncn[nH]1)c1ccc2ccccc2c1`?
NPY-Y2 antag: 11; NPY-Y1 PAM-ag: -59; NPY Y1 blocker: 8; NPY-Y2 PAM-ag: -28

Results for CN(CC(=O)NC(=O)NC(C)(C)C)CC(=O)Nc1ccccc1Cl ?
NPY-Y1 PAM-ag: -30; NPY Y1 blocker: 13; NPY-Y2 PAM-ag: -6

Results for Cn1ncc(C#N)c1/N=C/N(Cc1ccccc1)Cc1ccccc1 ?
NPY-Y2 antag: 26*; NPY-Y1 PAM-ag: -70; NPY Y1 blocker: 22*; NPY-Y2 PAM-ag: -32

What do the screens show for `CCCCCCCCCn1c2c(c(=N)c3c1CCC3)CCC2`?
NPY-Y2 antag: 37*; NPY-Y1 PAM-ag: -132; NPY Y1 blocker: 90*; NPY-Y2 PAM-ag: -36

Results for CC(C)(C)n1nnnc1C(c1ccc(F)cc1)N(Cc1ccc(F)cc1)Cc1ccco1 (stereo not given) ?
NPY-Y2 antag: 27*; NPY-Y1 PAM-ag: -10; NPY Y1 blocker: 47*; NPY-Y2 PAM-ag: -7

What do the screens show for `Cc1ccc(Cn2ncc3c(N4CCN(Cc5ccc(Cl)cc5)CC4)ncnc32)cc1`?
NPY-Y2 antag: 8; NPY-Y1 PAM-ag: 1; NPY Y1 blocker: 1; NPY-Y2 PAM-ag: 1

What do the screens show for `CCCCn1c(=O)[nH]c(=O)c2c1ncn2Cc1ccco1`?
NPY-Y2 antag: -1; NPY-Y1 PAM-ag: 22; NPY Y1 blocker: -2; NPY-Y2 PAM-ag: 5

Results for CCC1CCCCN1S(=O)(=O)c1ccc(C(=O)Nc2nnc(-c3ccccc3Cl)o2)cc1 (stereo not given) ?
NPY-Y2 antag: -3; NPY-Y1 PAM-ag: 5; NPY Y1 blocker: 2; NPY-Y2 PAM-ag: 17

How did C/C(=N\NC(=O)c1nn(C)cc1Br)c1cccc(NC(=O)C(C)(C)C)c1 do in these assays?
NPY-Y2 antag: 1; NPY-Y1 PAM-ag: 103*; NPY Y1 blocker: -8; NPY-Y2 PAM-ag: 41*

What do the screens show for `COc1cccc(NC(=O)c2ccccc2-c2nc(-c3cccc(C)c3)no2)c1`?
NPY-Y2 antag: 23*; NPY-Y1 PAM-ag: -108; NPY Y1 blocker: 37*; NPY-Y2 PAM-ag: -33

What do the screens show for `CCOc1ccccc1CN1CCN(Cc2ccc(C)o2)CC1CCO` (stereo not given)?
NPY-Y1 PAM-ag: -21; NPY Y1 blocker: 1; NPY-Y2 PAM-ag: -17

What do the screens show for `CN(Cc1cnccn1)C(=O)CC1C(=O)NCCN1Cc1c(F)cccc1Cl` (stereo not given)?
NPY-Y1 PAM-ag: 6; NPY-Y2 PAM-ag: 2

What do the screens show for `CCOC(=O)c1cnc(-n2nc(C)cc2C)nc1NC`?
NPY-Y2 antag: 1; NPY-Y1 PAM-ag: -19; NPY Y1 blocker: 10; NPY-Y2 PAM-ag: -8

Results for Cc1cc(C)c2c(-n3cccc3)nn(C)c2n1 ?
NPY-Y2 antag: 1; NPY-Y1 PAM-ag: 8; NPY Y1 blocker: -4; NPY-Y2 PAM-ag: 7

How did CN(C)CCOC(=O)CCCCCCCCC(=O)OCCN(C)C do in these assays?
NPY-Y1 PAM-ag: -1; NPY-Y2 PAM-ag: -11

Results for Cc1ccccc1NC(=O)N1CCN(C/C=C/c2ccccc2)CC1 ?
NPY-Y1 PAM-ag: -18; NPY Y1 blocker: 2; NPY-Y2 PAM-ag: -6

What do the screens show for `Cc1sc(N)nc1C12CC3CC(CC(C3)C1)C2`?
NPY-Y1 PAM-ag: 47*; NPY Y1 blocker: -11; NPY-Y2 PAM-ag: 35*

What do the screens show for `COc1ccc(C(=S)N2CCN(c3cccc(Cl)c3)CC2)cc1`?
NPY-Y1 PAM-ag: -3; NPY-Y2 PAM-ag: -1

Results for Cc1cc2c(OCC(O)CNC3CCCCC3)cccc2[nH]1 (stereo not given) ?
NPY-Y1 PAM-ag: 110*; NPY Y1 blocker: -11; NPY-Y2 PAM-ag: 103*

Results for CCCOc1ccccc1NC(=O)Nc1ccccc1Cl ?
NPY-Y1 PAM-ag: -11; NPY Y1 blocker: -2; NPY-Y2 PAM-ag: -21

Results for COc1ccc(-c2nc(C#N)c(NCc3ccc(F)cc3)o2)cc1OC ?
NPY-Y2 antag: 24*; NPY-Y1 PAM-ag: -10; NPY Y1 blocker: 24*; NPY-Y2 PAM-ag: -20

How did C#CCn1c(S(=O)(=O)Cc2ccc(F)cc2)nc(-c2ccccc2)c1-c1ccccc1 do in these assays?
NPY-Y2 antag: 4; NPY-Y1 PAM-ag: 0; NPY Y1 blocker: 21*; NPY-Y2 PAM-ag: -14

Results for O=C1CCC(/C=C/c2ccccc2)=NN1Cc1ccc(Cl)c(Cl)c1 ?
NPY-Y2 antag: 25*; NPY-Y1 PAM-ag: -34; NPY Y1 blocker: 20*; NPY-Y2 PAM-ag: -10

Results for NNC(=O)Cn1c(-c2nonc2N)nc2ccccc21 ?
NPY-Y1 PAM-ag: -19; NPY Y1 blocker: -1; NPY-Y2 PAM-ag: -10

Results for O=C(CSc1ncnc2scc(-c3ccccc3)c12)N1CCN(c2ccccc2F)CC1 ?
NPY-Y2 antag: 30*; NPY-Y1 PAM-ag: -29; NPY Y1 blocker: 33*; NPY-Y2 PAM-ag: -5

What do the screens show for `Cc1ccc(S(=O)(=O)Cn2nnnc2C(C(C)C)N2CCc3ccccc3C2)cc1` (stereo not given)?
NPY-Y2 antag: 3; NPY-Y1 PAM-ag: -15; NPY Y1 blocker: 1; NPY-Y2 PAM-ag: 1

How did Cc1cc(C)cc(NC(=S)NCCN(C2CCCCC2)C2CCCC2)c1 do in these assays?
NPY-Y1 PAM-ag: -14; NPY Y1 blocker: 21*; NPY-Y2 PAM-ag: -21

How did O=c1[nH]nc(Cc2ccc(Cl)cc2Cl)c2ccccc12 do in these assays?
NPY-Y2 antag: 9; NPY-Y1 PAM-ag: 5; NPY Y1 blocker: 8; NPY-Y2 PAM-ag: 12

What do the screens show for `Oc1cccc(NC(=S)Nc2cccnc2)c1`?
NPY-Y2 antag: 1; NPY-Y1 PAM-ag: 62*; NPY Y1 blocker: 6; NPY-Y2 PAM-ag: 60*

What do the screens show for `Oc1[nH]c2ccccc2c1N=Nc1ncnc2c1oc1ccccc12`?
NPY-Y1 PAM-ag: -1; NPY-Y2 PAM-ag: 3

Assay outcomes (PubChem BioAssay)
